# DDE Tn7 FP inh – DD(E)-Tn7 binding inhibition, primary FP screen; P02675; FP displacement of FITC-Tn7 peptide from fibrin DD(E); 0% = median of compound wells per plate; inhibition, % at 8.3 µM; hit rate 0.13% among 370,000; AID 720508;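 active = inhibition above the mean of compounds falling within the control limits plus 3 SD of them, cut at about 14% in these data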
# Target sequence (P02675 whole entry, looked up): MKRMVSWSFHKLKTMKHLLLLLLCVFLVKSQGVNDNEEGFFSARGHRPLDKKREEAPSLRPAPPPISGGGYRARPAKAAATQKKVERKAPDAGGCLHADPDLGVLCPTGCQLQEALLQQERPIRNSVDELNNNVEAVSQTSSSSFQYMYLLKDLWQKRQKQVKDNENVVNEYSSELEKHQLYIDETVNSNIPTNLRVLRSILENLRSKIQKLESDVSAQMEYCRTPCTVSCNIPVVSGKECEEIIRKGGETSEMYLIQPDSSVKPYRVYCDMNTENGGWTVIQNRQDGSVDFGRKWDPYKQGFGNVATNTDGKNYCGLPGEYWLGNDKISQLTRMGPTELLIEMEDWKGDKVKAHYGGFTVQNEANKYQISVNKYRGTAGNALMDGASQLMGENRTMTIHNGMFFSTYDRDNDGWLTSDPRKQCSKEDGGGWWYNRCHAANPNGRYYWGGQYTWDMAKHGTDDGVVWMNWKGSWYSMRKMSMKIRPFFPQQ
#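 Assay system: Human fibrin DD(E) protein | Medium: Tris buffer with calcium and detergent, pH 7.8 | Reagent: 0.1 µM fluorescent Tn7 | Compound dosing: Single point at 8.3 µM | Times: 10 min preincubation, 3 h with tracer, room temperature | Detection: Fluorescence polarization of the labelled Tn7 tracer | Controls: Aha-Tn7 high control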
# CRFR2-BP antag – blocks CRF-induced signaling of the CRF-BP/CRF-R2 complex | AID 588475 | hit rate 0.59% among 350,000 | HEK293 CRF-R2/CRF-BP, CRF-induced calcium fluorescence | inhibition, % at 11.8 µM;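 active = inhibition of the ligand-induced calcium signal above about 50% at the single tested concentration, limit read from the data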
# DDE Tn6 FP inh – DD(E)-Tn6 binding inhibition, primary FP screen | P02675 | Fibrin DD(E) TRITC-Tn6 fluorescence polarization displacement | inhibition, % at 8.3 µM | hit rate 0.21% among 370,000 | AID 720509;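 active = inhibition above a per-campaign cutoff: mean of compounds within control limits plus 3 SD, cut at about 15% in these data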
# CRFR2-BP ag – CRF-BP/CRF-R2 complex agonism | HEK293 CRF-R2/CRF-BP, calcium dye fluorescence (FLIPR); percent of saturating CRF peptide response | activation, % at 13.2 µM | hit rate 0.46% among 350,000 | AID 588473;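 active = activation of at least 50%, plus an integration ratio under a set limit after plate pattern correction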
# Numbers stand for hits; n = inactive; x = no result shown. The list is not random: actives were taken first. Their share in the collection is about 1.3%.
SMILES,DDE Tn7 FP inh,CRFR2-BP antag,DDE Tn6 FP inh,CRFR2-BP ag
COC(=O)[C@]12C[C@H](CC(=O)NCCc3ccccc3OC)C(=O)N(Cc3ccc(Cl)cc3Cl)C1=C[C@H](C(C)(C)C)O[C@@H]2C,n,x,n,x
N/C(CN1CCCCC1)=N\S(=O)(=O)c1cc(Cl)cc(Cl)c1,n,112.8,n,n
Cc1ccnc(SCC(=O)N2CCN(c3ccccc3)CC2)n1,n,n,n,n
N#Cc1cccc(C(c2nnnn2C2CCCC2)N2CCCCCC2)c1 (stereo not given),n,53.2,n,n
CC(C)(C)C(=O)NC(=S)NNC(=O)c1ccc(-c2ccccc2)cc1,x,n,x,163
CCOc1nc(C)ccc1-c1noc(-c2ccco2)n1,n,n,n,n
Cc1cc2c3c(c1)C(C)(c1ccccc1)CC(C)(C)N3C(=O)C21C(C#N)=C(N)OC2=C1C(=O)CC(C)(C)C2 (stereo not given),n,n,n,n
COC(=O)C1=NN(C(=O)c2ccccc2)C(O)(c2ccc([N+](=O)[O-])cc2)C1 (stereo not given),n,n,n,n
CCOC(=O)c1cccc(NS(=O)(=O)c2ccc(NC(C)=O)cc2)c1,n,n,n,n
Cc1ccc(NC(=O)Cn2ncn3c(cc4ccccc43)c2=O)cc1F,n,60,n,n
Cc1ccc(C)c(S(=O)(=O)C(C#N)c2nc3ccccc3nc2N2CCOCC2)c1 (stereo not given),n,63,n,n
CCOc1nc(C)ccc1-c1noc(-c2ccccn2)n1,n,111,n,n
Cc1sc2ncnc(Sc3ccccc3C(=O)Nc3ccc(C#N)cc3)c2c1C,n,60.9,n,n
C#CCSc1nc(C)cc(C(=O)OCC)c1C#N,n,82,n,n
Cc1ccc(S(=O)(=O)Nc2nc3ccccc3nc2Nc2cccc(S(=O)(=O)N3CCCC3)c2)cc1,n,n,n,n
CCOc1ccc(C(=O)Nc2ccc(Cl)cn2)cc1Cl,n,56,n,n
Cc1ccc(S(=O)(=O)N2C(N)=C(C(=O)NCc3ccc(Br)cc3)C(c3ccc(Cl)cc3)C2C(=O)c2ccccc2)cc1 (stereo not given),n,x,n,x
Cc1ccc(Cn2nnc3c2-c2cc(F)ccc2S(=O)(=O)N(C(C)(C)C)C3)cc1,n,x,n,x
CC(C)(C)NC(=O)/C(=C/c1ccccc1F)NC(=O)c1ccc([N+](=O)[O-])cc1,n,52,n,n
CC[n+]1c(/C=C/C=C/N(C(C)=O)c2ccccc2)sc2ccccc21,n,n,n,157
Cc1c(Cl)c([N+](=O)[O-])nn1CC(=O)NC1CCCCC1,n,99,n,n
O=C(Nc1nc2ccccc2s1)c1cccc(S(=O)(=O)N2CCc3ccccc32)c1,n,n,n,n
C=CCN1[C@H](CO)[C@H](c2ccc(C#CC3(O)CCCC3)cc2)[C@@H]1C#N,n,x,n,x
CCN(C[C@@H]1[C@@H](c2ccccc2)[C@H](CO)N1S(C)(=O)=O)C(=O)C1CCC1,n,x,n,x
CC(C)(C)C(=O)c1sc2nc(-c3cccs3)cc(C(F)(F)F)c2c1N,n,n,n,83
SMILES,DDE Tn7 FP inh,CRFR2-BP antag,DDE Tn6 FP inh,CRFR2-BP ag
CC1C(=O)C(C)C(c2ccccc2)N(N=O)C1c1ccccc1 (stereo not given),n,n,n,n
CN[C@H]1C[C@H]2c3cc(-c4ccccc4C)ccc3CCN2C[C@H]1[C@H](C)O,n,x,n,x
O=C(NC1CCCC1)C1(C(=O)C2CC2)CC(c2ccccn2)=NO1 (stereo not given),n,x,n,x
CC(=O)N1CC=C2C(C#N)=C(N)C(C#N)(C#N)C(CCc3ccccc3)C2C1 (stereo not given),n,n,n,n
CCOC(=O)N1CCN(S(=O)(=O)c2cc(C)c(C)cc2C)CC1,n,n,n,n
Cn1cccc1C(=O)N1CCN(S(=O)(=O)c2cccc3ccccc23)CC1,n,x,n,x
O=C(c1ccco1)N1CCN=C1SCc1ccccc1Cl,n,101.1,n,n
COC(=O)[C@]12CCCCC=C1N(Cc1ccc(OC)cc1)C(=O)[C@@H]2CC(=O)NCC1CCCCC1,n,x,n,x
Cc1ccc(N/N=C(\C#N)C(N)=S)c(C)c1,n,n,n,60
CCCN1C(=O)S/C(=C/c2ccc(N3CCOCC3)o2)C1=O,n,n,n,61
CC1=CC(C)(C)NC(=S)N1c1ccc(C)cc1,n,n,n,n
O=C(Cn1nc(C(=O)O)c2ccccc2c1=O)Nc1ccc(Br)cc1,n,n,n,n
CC(=O)N1CCN(C(=O)C2CCCN(C(=O)c3ccc4c(c3)NC(=O)CS4)C2)CC1 (stereo not given),n,x,n,x
COc1ccc2c(c1)CNC2CS(=O)(=O)NCc1ccccc1 (stereo not given),n,x,n,x
CCN1CC=C2C(C#N)=C(N)C(C#N)(C#N)C(CCc3ccccc3)C2C1 (stereo not given),n,n,n,56.5
O=[N+]([O-])c1ccc(NC(=S)NCc2ccc(F)cc2)cc1,n,67,n,n
CCOC(=O)N1CCN(C(=O)CSc2nnc(-c3ccc(C(C)(C)C)cc3)o2)CC1,n,89,n,n
CCOc1ccc(C2/C(=C(\O)c3ccc4c(c3)OCCO4)C(=O)C(=O)N2CCCN2CCOCC2)cc1OC (stereo not given),n,n,n,n
COc1ccc(C2Nc3ccccc3C(=O)N2c2ccccc2)cc1CSc1ccccn1 (stereo not given),n,58,n,n
Cc1cccc(-c2cccc3c4c([nH]c23)[C@@H]2C[C@H](N(C)C(=O)c3ccco3)[C@H]([C@H](C)O)C(=O)N2CC4)c1,n,x,n,x
O=C(CC1C(=O)NCCN1C(=O)Nc1ccccc1)Nc1ccc2c(c1)OCO2 (stereo not given),n,73.6,n,n
CC(=O)c1ccc(NC(=O)Nc2cccc(Cl)c2)cc1,n,n,n,53
CCCc1nc2ccccc2c(NC(=O)CN(CC)CC)c1CC,n,n,n,n
Cc1nnsc1-c1onc(C)c1C(=O)Nc1cc(Cl)cc(Cl)c1,n,n,n,n
CCOc1cccc(C2C(C(=O)c3ccc(C)o3)=C(O)C(=O)N2c2nccs2)c1 (stereo not given),n,n,n,159
SMILES,DDE Tn7 FP inh,CRFR2-BP antag,DDE Tn6 FP inh,CRFR2-BP ag
Cc1cc(C)cc(NC(=O)N2CCN(Cc3nc4ccccc4c(=O)[nH]3)CC2)c1,n,x,n,x
Cc1ccc(S(=O)(=O)N(CC(=O)Nc2ccccc2C(=O)O)c2ccccc2C)cc1,n,n,n,n
CN1CCS/C1=C/C=C1\SC(=S)N(CC(=O)O)C1=O,n,n,n,149
COC(=O)c1ccc(NC(=O)c2nc(S(=O)(=O)Cc3cccc(C)c3)ncc2Cl)cc1,n,52,n,n
O=C(COc1ccc(Cl)cc1Cl)Nc1ccc(Cl)cn1,n,n,n,n
CC1=C2N=C(N)N(Cc3ccccc3)C(Cc3ccccc3)C2n2c(=O)n(-c3ccccc3)c(=O)n2C1 (stereo not given),n,x,n,x
